Source: ChEMBL document CHEMBL1142933, “Rational design of novel, potent small molecule pan-selectin antagonists” (J Med Chem, 2007)

Experiments:
E-selectin = biological target: T1, E-selectin (Homo sapiens, UniProt P16581); test: Inhibition of human E-selectin after 2 hrs
T1 sequence (P16581 whole entry): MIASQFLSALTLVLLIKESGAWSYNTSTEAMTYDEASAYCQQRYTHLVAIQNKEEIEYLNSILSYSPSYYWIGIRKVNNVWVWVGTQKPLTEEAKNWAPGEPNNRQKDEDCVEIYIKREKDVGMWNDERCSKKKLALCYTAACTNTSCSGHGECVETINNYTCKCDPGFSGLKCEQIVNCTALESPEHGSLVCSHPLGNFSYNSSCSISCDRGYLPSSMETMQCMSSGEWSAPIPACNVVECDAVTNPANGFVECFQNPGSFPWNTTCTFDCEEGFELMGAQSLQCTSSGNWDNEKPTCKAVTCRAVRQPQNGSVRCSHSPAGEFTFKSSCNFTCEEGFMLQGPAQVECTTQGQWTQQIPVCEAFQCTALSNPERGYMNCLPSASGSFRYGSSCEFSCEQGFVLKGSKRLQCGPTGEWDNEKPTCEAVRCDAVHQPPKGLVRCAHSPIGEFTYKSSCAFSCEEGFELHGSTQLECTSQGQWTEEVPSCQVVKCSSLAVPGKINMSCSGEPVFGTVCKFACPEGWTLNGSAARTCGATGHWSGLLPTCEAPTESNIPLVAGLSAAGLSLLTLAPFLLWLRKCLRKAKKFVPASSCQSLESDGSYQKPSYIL
How it was run: (§1)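 Biotinylated sLeX-tyrosine sulfate polyacrylamide complexed with streptavidin-peroxidase added with compound at varying concentrations (HEPES pH 7.4, 1 mM CaCl2, 1% DMSO), 2 h 37 °C. TMB read-out, OD 450 vs 620 nm.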

P-selectin = biological target: T2, P-selectin (Homo sapiens, UniProt P16109); test: Inhibition of human P-selectin after 2 hrs; how it was run: as §1
T2 sequence (P16109 whole entry): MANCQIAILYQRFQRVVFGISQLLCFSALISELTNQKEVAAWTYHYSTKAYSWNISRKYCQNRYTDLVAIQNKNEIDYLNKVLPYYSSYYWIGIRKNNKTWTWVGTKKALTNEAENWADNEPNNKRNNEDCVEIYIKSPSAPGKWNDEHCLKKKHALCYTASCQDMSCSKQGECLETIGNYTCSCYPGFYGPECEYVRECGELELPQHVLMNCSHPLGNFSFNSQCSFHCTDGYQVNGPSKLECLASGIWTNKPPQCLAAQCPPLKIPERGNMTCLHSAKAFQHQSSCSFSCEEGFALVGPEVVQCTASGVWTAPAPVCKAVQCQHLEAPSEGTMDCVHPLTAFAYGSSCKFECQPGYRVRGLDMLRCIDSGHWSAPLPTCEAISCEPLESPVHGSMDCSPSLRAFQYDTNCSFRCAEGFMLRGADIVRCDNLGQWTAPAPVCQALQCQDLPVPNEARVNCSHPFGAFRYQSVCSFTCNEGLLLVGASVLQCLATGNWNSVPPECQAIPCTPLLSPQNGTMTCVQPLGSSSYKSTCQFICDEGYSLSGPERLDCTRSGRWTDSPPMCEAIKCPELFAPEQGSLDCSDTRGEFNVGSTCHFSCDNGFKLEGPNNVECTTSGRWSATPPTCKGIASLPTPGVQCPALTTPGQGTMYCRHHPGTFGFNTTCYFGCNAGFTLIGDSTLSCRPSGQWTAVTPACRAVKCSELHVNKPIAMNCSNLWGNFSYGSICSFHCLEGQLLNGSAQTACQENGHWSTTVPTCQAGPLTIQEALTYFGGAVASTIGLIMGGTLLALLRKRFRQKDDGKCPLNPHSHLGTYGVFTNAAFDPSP

L-selectin = biological target: T3, L-selectin (Homo sapiens, UniProt P14151); test: Inhibition of human L-selectin after 2 hrs; how it was run: as §1
T3 sequence (P14151 whole entry): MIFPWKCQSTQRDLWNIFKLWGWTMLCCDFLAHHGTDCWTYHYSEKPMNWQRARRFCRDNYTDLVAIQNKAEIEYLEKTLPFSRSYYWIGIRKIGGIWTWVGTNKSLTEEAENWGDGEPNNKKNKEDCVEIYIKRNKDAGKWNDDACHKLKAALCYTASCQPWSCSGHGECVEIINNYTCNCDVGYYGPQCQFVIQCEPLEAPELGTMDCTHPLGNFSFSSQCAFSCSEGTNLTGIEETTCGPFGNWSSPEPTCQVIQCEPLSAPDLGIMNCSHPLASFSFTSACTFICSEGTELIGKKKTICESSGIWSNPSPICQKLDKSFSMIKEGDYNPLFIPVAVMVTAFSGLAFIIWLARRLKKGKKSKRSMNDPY

HL-60 [1] = test: Inhibition of attachment of HL60 cells to E-selectin at 109 uM after 5 mins; format: functional; details: Homo sapiens, HL-60, 5 min
How it was run: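 Dishes coated with E- or P-selectin/Fc chimera, blocked with BSA, mounted in a parallel flow chamber run recirculating; HL-60 cells at 2.4 million/mL final. Cells attached after 5 min continuous flow at calculated shear 1 dyn/cm², with 109 µM compound or DMSO vehicle, counted in five low power fields. Mean inhibition as % of vehicle control from mean cells/field of at least two independent experiments.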

HL-60 [2] = test: Inhibition of attachment of HL60 cells to P-selectin at 109 uM after 5 mins; format: functional; details: Homo sapiens, HL-60, 5 min
How it was run: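 Dishes coated with E- or P-selectin/Fc chimera, blocked with BSA, mounted in a parallel flow chamber run recirculating; HL-60 cells at 2.4 million/mL final. Mean inhibition as % of vehicle control from mean cells/field of at least two independent experiments.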

| SMILES | IC50 (E-selectin) [µM] | IC50 (P-selectin) [µM] | IC50 (L-selectin) [µM] | inhibition at 109 µM (HL-60 [1]) [%] | inhibition at 109 µM (HL-60 [2]) [%] |
| --- | --- | --- | --- | --- | --- |
| O=C(O)Cc1ccc(-c2ccccc2NC(=O)CCCc2ccc(O)c(O)c2O)s1 | > 500 | 24.8 | 41.7 | 26 | 47 |
| O=C(Nc1ccccc1-c1ccc(C(=O)O)s1)c1cccc(-c2ccc(O)c(O)c2O)c1 | 61.4 | 1.2 | 1.6 | 53 | 98 |
| O=C(O)Cc1ccc(-c2ccccc2NC(=O)/C=C/c2ccc(O)c(O)c2O)s1 | 57.2 | 3.4 | 4.3 |  | 56 |
| O=C(O)Cc1cccc(-c2ccccc2OC(=O)c2cc(O)c(O)c(O)c2)c1 | > 500 | 0.87 | 1.5 | 16 | 35 |
| O=C(O)c1cc(O)c(O)c(O)c1 [GALLIC ACID] | > 500 | 19.1 | 27.6 |  |  |
| O=C(O)Cc1ccc(-c2ccccc2NC(=O)CCCc2cc(O)c(O)c(O)c2)s1 | 52.4 | 53.9 | 105 |  |  |
| O=C(O)Cc1cccc(-c2ccccc2NC(=O)CCCNC(=O)c2cc(O)c(O)c(O)c2)c1 | > 500 | 57.2 | 154 | 29 |  |
| O=C(O)Cc1cccc(-c2ccccc2NC(=O)CCc2cc(O)c(O)c(O)c2)c1 | 85.4 | 43.2 | 64.9 | 20 | 22 |
| O=C(O)Cc1cccc(NC(=O)CCc2cc(O)c(O)c(O)c2)c1 |  |  |  | 19 |  |
| O=C(O)Cc1ccc(-c2ccccc2NC(=O)c2ccc(-c3ccc(O)c(O)c3O)cc2)s1 | 48 | 1.1 | 1.6 | 33 | 58 |
| O=C(O)Cc1ccc(-c2ccccc2NC(=O)c2cccc(-c3cc(O)c(O)c(O)c3)c2)s1 | > 500 | 21.8 | 37.6 | 32 | 45 |
| CC(=O)N[C@H]1[C@H]([C@H](O)[C@H](O)CO)O[C@@](O[C@H]2[C@@H](O)[C@@H](CO)O[C@@H](O[C@@H]([C@H](O[C@@H]3O[C@@H](C)[C@@H](O)[C@@H](O)[C@@H]3O)[C@H](C=O)NC(C)=O)[C@H](O)CO)[C@@H]2O)(C(=O)O)C[C@@H]1O [SIALYL LEWIS X] | 134 | > 4000 | > 4000 | 32 |  |
| Cc1ccc(C(=O)O)cc1NC(=O)Cc1cc(O)c(O)c(O)c1 | > 500 | 42.8 | 64.5 | 22 | 24 |
| O=C(O)Cc1cccc(-c2cc(CCCCCCc3ccc(O[C@H]4O[C@H](CO)[C@@H](O)[C@H](O)[C@@H]4O)c(-c4cccc(CC(=O)O)c4)c3)ccc2O[C@H]2O[C@H](CO)[C@@H](O)[C@H](O)[C@@H]2O)c1 [BIMOSIAMOSE] |  |  | > 500 | 28 | 50 |
| O=C(O)Cc1ccc(-c2ccc(NC(=O)c3cccc(-c4ccc(O)c(O)c4O)c3)cc2)s1 | 9.7 | 0.57 | 0.79 | 47 | 83 |
| O=C(O)c1ccc(O)c(O)c1O | > 500 |  | 15.2 |  |  |
| O=C(CCc1cc(O)c(O)c(O)c1)NCc1ccc(C(=O)O)cc1 |  |  |  | 21 | 21 |
